# Assay results: ChEMBL document CHEMBL2040780, “Antiarrhythmic properties of phenylpiperazine derivatives of phenytoin with α₁-adrenoceptor affinities” (Bioorg Med Chem, 2012)
# The source made the active and inactive calls.
# Assays:
# [1] = target: T1, Adrenergic receptor alpha-1 (Rattus norvegicus, UniProt P15823+P23944+P43140); test: Displacement of [3H]prazosin from alpha1 adrenoceptor in rat cerebral cortex after 30 mins by microbeta scintillation counting; type: tissue-based
# T1 sequence (P15823 whole entry): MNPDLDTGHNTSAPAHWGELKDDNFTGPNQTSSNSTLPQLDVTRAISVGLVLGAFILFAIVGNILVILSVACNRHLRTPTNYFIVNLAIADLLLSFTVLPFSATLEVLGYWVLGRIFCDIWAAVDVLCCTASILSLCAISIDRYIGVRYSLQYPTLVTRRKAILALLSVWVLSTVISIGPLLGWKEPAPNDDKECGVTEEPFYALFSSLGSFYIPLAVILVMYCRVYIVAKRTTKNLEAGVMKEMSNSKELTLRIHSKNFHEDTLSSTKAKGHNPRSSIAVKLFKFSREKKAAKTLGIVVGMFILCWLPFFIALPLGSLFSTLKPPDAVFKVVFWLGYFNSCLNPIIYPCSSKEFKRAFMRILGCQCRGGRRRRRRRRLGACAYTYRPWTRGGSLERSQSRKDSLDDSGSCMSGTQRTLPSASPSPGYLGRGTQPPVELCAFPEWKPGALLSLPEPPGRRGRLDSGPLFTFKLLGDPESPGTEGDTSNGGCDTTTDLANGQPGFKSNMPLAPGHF
# T1 sequence (P23944 whole entry): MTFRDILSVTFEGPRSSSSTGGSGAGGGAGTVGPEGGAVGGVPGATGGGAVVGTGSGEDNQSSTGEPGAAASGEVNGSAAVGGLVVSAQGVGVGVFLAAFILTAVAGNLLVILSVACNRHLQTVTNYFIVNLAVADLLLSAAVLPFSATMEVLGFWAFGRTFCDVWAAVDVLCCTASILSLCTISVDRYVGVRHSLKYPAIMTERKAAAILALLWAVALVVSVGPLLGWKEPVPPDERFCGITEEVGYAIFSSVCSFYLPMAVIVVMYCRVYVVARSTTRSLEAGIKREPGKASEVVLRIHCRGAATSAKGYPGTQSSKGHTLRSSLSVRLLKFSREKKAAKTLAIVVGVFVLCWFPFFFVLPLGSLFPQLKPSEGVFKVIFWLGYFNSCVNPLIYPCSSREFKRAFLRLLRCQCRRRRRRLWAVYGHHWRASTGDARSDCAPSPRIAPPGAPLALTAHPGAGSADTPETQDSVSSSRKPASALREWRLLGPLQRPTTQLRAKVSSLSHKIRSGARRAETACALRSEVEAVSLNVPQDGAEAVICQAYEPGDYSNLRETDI
# T1 sequence (P43140 whole entry): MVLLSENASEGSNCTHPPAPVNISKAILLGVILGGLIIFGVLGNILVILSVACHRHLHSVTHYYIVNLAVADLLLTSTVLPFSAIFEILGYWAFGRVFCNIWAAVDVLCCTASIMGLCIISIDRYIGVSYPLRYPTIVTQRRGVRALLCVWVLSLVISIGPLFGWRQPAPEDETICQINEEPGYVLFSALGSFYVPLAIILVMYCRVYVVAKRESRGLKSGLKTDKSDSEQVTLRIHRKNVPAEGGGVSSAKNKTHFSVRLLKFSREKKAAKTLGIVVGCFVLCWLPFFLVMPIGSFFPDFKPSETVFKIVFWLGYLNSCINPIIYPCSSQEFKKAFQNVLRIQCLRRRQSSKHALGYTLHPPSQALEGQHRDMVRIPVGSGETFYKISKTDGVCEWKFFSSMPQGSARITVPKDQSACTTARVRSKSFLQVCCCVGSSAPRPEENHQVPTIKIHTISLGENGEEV
# Outline: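 Rat cerebral cortex homogenised in ice-cold 50 mM Tris-HCl (pH 7.6 at 25 °C), washed twice at 20000×g and resuspended at 10 mg wet weight/ml. Incubated with [3H]prazosin (19.5 Ci/mmol) and test compound for 30 min at 25 °C. Nonspecific binding defined with 10 µM phentolamine. GF/B filtration, scintillation counting, three-parameter logistic competition fit.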
# Rattus norvegicus [2] = test: Antiarrhythmic activity in Wistar rat assessed as effect on heart beat at 10 mg/kg, iv after 1 min; type: functional
# Outline: (§1)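 Male Wistar rats (180–250 g), anaesthetised with thiopental 60 mg/kg ip. Standard lead II ECG recorded at 50 mm/s just before dosing and at 1, 5 and 15 min after. Heart rate and P–Q, Q–T and QRS intervals were read. n=6 per group, mean ± SEM, one-way ANOVA.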
# Rattus norvegicus [3] = test: Antiarrhythmic activity in Wistar rat assessed as effect on heart beat at 10 mg/kg, iv after 5 mins; type: functional; outline: as §1
# Rattus norvegicus [4] = test: Antiarrhythmic activity in Wistar rat assessed as effect on heart beat at 10 mg/kg, iv after 15 mins; type: functional; outline: as §1
# Rattus norvegicus [5] = test: Cardiotoxicity in Wistar rat assessed as effect on P-Q interval at 10 mg/kg, iv after 1 min; type: toxicity, organism-based; parameters: dose 10 mg/kg, route intravenous; details: in vivo; outline: as §1
# Rattus norvegicus [6] = test: Cardiotoxicity in Wistar rat assessed as effect on P-Q interval at 10 mg/kg, iv after 5 mins; type: toxicity, organism-based; parameters: dose 10 mg/kg, route intravenous; details: in vivo; outline: as §1
# Rattus norvegicus [7] = test: Cardiotoxicity in Wistar rat assessed as effect on P-Q interval at 10 mg/kg, iv after 15 mins; type: toxicity, organism-based; parameters: dose 10 mg/kg, route intravenous; details: in vivo, 0.25 h; outline: as §1
# Rattus norvegicus [8] = test: Cardiotoxicity in Wistar rat assessed as effect on Q-T interval at 10 mg/kg, iv after 1 min; type: toxicity, organism-based; parameters: dose 10 mg/kg, route intravenous; details: in vivo; outline: as §1
# Rattus norvegicus [9] = test: Cardiotoxicity in Wistar rat assessed as effect on Q-T interval at 10 mg/kg, iv after 5 mins; type: toxicity, organism-based; parameters: dose 10 mg/kg, route intravenous; details: in vivo; outline: as §1
# Rattus norvegicus [10] = test: Cardiotoxicity in Wistar rat assessed as effect on Q-T interval at 10 mg/kg, iv after 15 mins; type: toxicity, organism-based; parameters: dose 10 mg/kg, route intravenous; details: in vivo, 0.25 h; outline: as §1
# Rattus norvegicus [11] = test: Cardiotoxicity in Wistar rat assessed as effect on QRS interval at 10 mg/kg, iv after 1 min; type: toxicity, organism-based; parameters: dose 10 mg/kg, route intravenous; details: in vivo; outline: as §1
# Rattus norvegicus [12] = test: Cardiotoxicity in Wistar rat assessed as effect on QRS interval at 10 mg/kg, iv after 5 mins; type: toxicity, organism-based; parameters: dose 10 mg/kg, route intravenous; details: in vivo; outline: as §1
# Rattus norvegicus [13] = test: Cardiotoxicity in Wistar rat assessed as effect on QRS interval at 10 mg/kg, iv after 15 mins; type: toxicity, organism-based; parameters: dose 10 mg/kg, route intravenous; details: in vivo, 0.25 h; outline: as §1
# Rattus norvegicus [14] = test: Antiarrhythmic activity in iv dosed Wistar rat assessed as protection against barium chloride-induced extrasystoles administered 15 mins prior to barium chloride-challenge; type: functional
# Outline: (§2)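 Szekeres model in male Wistar rats. Activity is gradual disappearance of arrhythmia with restored sinus rhythm; protection against disturbances and death scored. Groups of 6 animals.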
# Rattus norvegicus [15] = test: Antiarrhythmic activity in dosed Wistar rat assessed as protection against barium chloride-induced fibrillation administered 15 mins prior to barium chloride-challenge; type: functional; outline: as §2
# Rattus norvegicus [16] = test: Antiarrhythmic activity in iv dosed barium chloride-induced Wistar rat arrhythmia model assessed as protection against mortality administered 15 mins prior to barium chloride-challenge; type: functional; details: Heart
# Outline: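 Male Wistar rats (180–250 g), groups of 6. Activity criterion: gradual disappearance of arrhythmia and restoration of sinus rhythm; protection against heart disturbances and death scored.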
# Rattus norvegicus [17] = test: Antiarrhythmic activity in Wistar rat assessed as protection against adrenaline-induced extrasystoles at 2.5 to 10 mg/kg, iv administered 15 mins prior to adrenaline-challenge; type: functional, organism-based; details: Heart
# Outline: (§3)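 Szekeres model in male Wistar rats anaesthetised with thiopental (60 mg/kg ip). Test compound given iv in water (2.5–10 mg/kg) 15 min before adrenaline 20 µg/kg iv. Scored for extrasystoles, bigeminy and mortality; activity means no premature beats and inhibited arrhythmia versus controls.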
# Rattus norvegicus [18] = test: Antiarrhythmic activity in Wistar rat assessed as protection against adrenaline-induced bigeminy at 2.5 to 10 mg/kg, iv administered 15 mins prior to adrenaline-challenge; type: functional, organism-based; details: Heart; outline: as §3
# Rattus norvegicus [19] = test: Antiarrhythmic activity in iv dosed Wistar rat assessed as protection against adrenaline-induced arrhythmia administered 15 mins prior to adrenaline-challenge; type: functional; details: Heart; outline: as §3
# Rattus norvegicus [20] = test: Hypotensive activity in normotensive Wistar rat assessed as decrease in systolic blood pressure at 2.5 to 10 mg/kg, iv at 1 min; type: organism-based, Artery; parameters: dose 2.5-10 mg/kg, route intravenous; details: in vivo
# Outline: (§4)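 Right carotid artery cannulated with heparin-saline-filled tubing for blood pressure recording. After 5 min stabilisation, compound injected iv into the caudal vein (2.5–10 mg/kg, 1 ml/kg). Systolic and diastolic pressure followed for 60 min. n=6 per group, mean ± SEM, one-way ANOVA.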
# Rattus norvegicus [21] = test: Hypotensive activity in normotensive Wistar rat assessed as decrease in diastolic blood pressure at 2.5 to 10 mg/kg, iv at 1 min; type: organism-based, Artery; parameters: dose 2.5-10 mg/kg, route intravenous; details: in vivo; outline: as §4
# Rattus norvegicus [22] = test: Hypotensive activity in normotensive Wistar rat assessed as decrease in systolic blood pressure at 2.5 to 10 mg/kg, iv after 1 min measured up to 60 mins; type: organism-based, Artery; parameters: dose 2.5-10 mg/kg, route intravenous; details: in vivo; outline: as §4
# Rattus norvegicus [23] = test: Hypotensive activity in normotensive Wistar rat assessed as decrease in diastolic blood pressure at 2.5 to 10 mg/kg, iv after 1 min measured up to 60 mins; type: organism-based, Artery; parameters: dose 2.5-10 mg/kg, route intravenous; details: in vivo; outline: as §4
Ki [1],pKi [1],Structure (SMILES),Activity (Rattus norvegicus [2]),Activity (Rattus norvegicus [3]),Activity (Rattus norvegicus [4]),Activity (Rattus norvegicus [5]),Activity (Rattus norvegicus [6]),Activity (Rattus norvegicus [7]),Activity (Rattus norvegicus [8]),Activity (Rattus norvegicus [9]),Activity (Rattus norvegicus [10]),Activity (Rattus norvegicus [11]),Activity (Rattus norvegicus [12]),Activity (Rattus norvegicus [13]),Activity (Rattus norvegicus [14]; Heart),Activity (Rattus norvegicus [15]; Heart),Activity (Rattus norvegicus [20]),Activity (Rattus norvegicus [21]),Activity (Rattus norvegicus [22]),Activity (Rattus norvegicus [23]),further results
412.9 nM,6.38,COc1ccccc1N1CCN(CCCN2C(=O)N(C)C(=O)C2(c2ccccc2)c2ccccc2)CC1.Cl,–,–,–,–,–,–,–,–,–,–,–,–,–,–,–,–,–,–,–
401.2 nM,6.4,CCOc1ccccc1N1CCN(CCCN2C(=O)N(C(C)C(=O)OC)C(=O)C2(c2ccccc2)c2ccccc2)CC1.Cl (stereo not given),–,–,–,–,–,–,–,–,–,–,–,–,–,–,–,–,–,–,–
–,–,CCOc1ccccc1N1CCN(CC(O)CN2C(=O)N(C)C(=O)C2(c2ccccc2)c2ccccc2)CC1.Cl (racemic),246 min⁻¹,241 min⁻¹,242 min⁻¹,75 ms,79 ms,79 ms,109 ms,114 ms,118 ms,18 ms,16 ms,17 ms,inactive,inactive,Toxic,Toxic,Toxic,Toxic,Activity (Rattus norvegicus [16]): inactive; Activity (Rattus norvegicus [17]): Active; Activity (Rattus norvegicus [18]): Active; ED50 (Rattus norvegicus [19]): 0.33 mg/kg
–,–,COC(=O)CN1C(=O)N(CC(O)CN2CCN(c3ccccc3OC)CC2)C(c2ccccc2)(c2ccccc2)C1=O.Cl (racemic),268 min⁻¹,262 min⁻¹,261 min⁻¹,64 ms,63 ms,63 ms,98 ms,76 ms,74 ms,20 ms,18 ms,17 ms,inactive,inactive,Toxic,Toxic,Non-toxic,Non-toxic,Activity (Rattus norvegicus [16]): inactive; Activity (Rattus norvegicus [17]): Active; Activity (Rattus norvegicus [18]): Active; ED50 (Rattus norvegicus [19]): 0.69 mg/kg
–,–,C=CC(C(=O)OC)N1C(=O)N(CC(O)CN2CCN(c3ccccc3OC)CC2)C(c2ccccc2)(c2ccccc2)C1=O.Cl (racemic),261 min⁻¹,294 min⁻¹,291 min⁻¹,56 ms,57 ms,56 ms,82 ms,78 ms,71 ms,25 ms,23 ms,25 ms,inactive,inactive,–,–,–,–,Activity (Rattus norvegicus [16]): inactive
542.3 nM,6.27,CN1C(=O)N(CC(O)CN2CCN(c3ccccc3)CC2)C(c2ccccc2)(c2ccccc2)C1=O.Cl (racemic),270 min⁻¹,260 min⁻¹,263 min⁻¹,66 ms,59 ms,59 ms,109 ms,79 ms,74 ms,23 ms,20 ms,18 ms,–,–,Toxic,Toxic,Non-toxic,Non-toxic,–
3300 nM,5.48,COC(=O)CN1C(=O)N(CC(O)CN2CCN(c3ccccc3F)CC2)C(c2ccccc2)(c2ccccc2)C1=O.Cl (racemic),284 min⁻¹,256 min⁻¹,281 min⁻¹,66 ms,61 ms,58 ms,86 ms,82 ms,71 ms,17 ms,17 ms,15 ms,–,–,Toxic,Toxic,Non-toxic,Non-toxic,–

Structure (SMILES),Ki [1],pKi [1],Activity (Rattus norvegicus [2]),Activity (Rattus norvegicus [3]),Activity (Rattus norvegicus [4]),Activity (Rattus norvegicus [5]),Activity (Rattus norvegicus [6]),Activity (Rattus norvegicus [7]),Activity (Rattus norvegicus [8]),Activity (Rattus norvegicus [9]),Activity (Rattus norvegicus [10]),Activity (Rattus norvegicus [11]),Activity (Rattus norvegicus [12]),Activity (Rattus norvegicus [13]),Activity (Rattus norvegicus [14]; Heart),Activity (Rattus norvegicus [15]; Heart),Activity (Rattus norvegicus [20]),Activity (Rattus norvegicus [21]),Activity (Rattus norvegicus [22]),Activity (Rattus norvegicus [23]),further results
CN1C(=O)N(CC(O)CN2CCN(c3ccccc3Cl)CC2)C(c2ccccc2)(c2ccccc2)C1=O.Cl (racemic),483 nM,6.32,279 min⁻¹,278 min⁻¹,303 min⁻¹,60 ms,60 ms,60 ms,83 ms,76 ms,72 ms,17 ms,16 ms,16 ms,–,–,–,–,–,–,Activity (Rattus norvegicus [14]): >50%; Activity (Rattus norvegicus [15]): >50%
